Activity calls are given as the source filed them. No cut-off for these calls is given here.
Experiments:
[1] = molecular target: Aurora kinase B (Homo sapiens) (UniProt Q96GD4); assay: Inhibition of recombinant full length human Aurora-B at 1 uM using AKRRRLSSLRA as substrate incubated for 40 mins in presence of [gamma-33P]-ATP by scintillation counting method relative to control
Outline: (§1)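 Kinase panel profiling at 1 μM performed by Eurofins KinaseProfiler; percent inhibition reported as mean of two independent experiments.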

[2] = molecular target: Serine/threonine-protein kinase 26 (Homo sapiens) (UniProt Q9P289); assay: Inhibition of recombinant human MST4 (4 to 304 residues) at 1 uM using RLGRDKYKTLRQIRQ as substrate incubated for 40 mins in presence of [gamma-33P]-ATP by scintillation counting method relative to control
[3] = Cmax in Sprague-Dawley rat at 10 mg/kg, iv by HPLC-MS analysis; format: ADME, organism-based; design: dose 10 mg/kg, route intravenous; conditions: in vivo
Outline: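 Rats fitted with jugular vein catheters for serial blood sampling. Compound dissolved in saline with 5% (v/v) DMSO and given as a single 10 mg/kg dose iv or po after an overnight fast, n = 5 per group. Plasma isolated at once and measured by HPLC with tandem MS detection. Parameters derived by noncompartmental fitting.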

[4] = system: Epidermal growth factor receptor (Homo sapiens), P00533 [T790M]; assay: Inhibition of recombinant human EGFR T790M mutant (696 to end residues) at 1 uM using poly(Glu, Tyr) 4:1 as substrate incubated for 40 mins in presence of [gamma-33P]-ATP by scintillation counting method relative to control
[5] = molecular target: G protein-coupled receptor kinase 3 (Homo sapiens) (UniProt P35626); assay: Inhibition of recombinant human full length GRK3 at 1 uM using casein as substrate incubated for 40 mins in presence of [gamma-33P]-ATP by scintillation counting method relative to control
[6] = molecular target: Tyrosine-protein kinase BTK (Homo sapiens) (UniProt Q06187); assay: Inhibition of recombinant full length human BTK at 1 uM using LSNLYHQGKFLQT as substrate incubated for 40 mins in presence of [gamma-33P]-ATP by scintillation counting method relative to control
Outline: (§2)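 Tested at a single 1 uM in an outsourced commercial kinase-profiling panel, read as percent inhibition. Each value is the mean of two independent experiments.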

[7] = molecular target: Mitogen-activated protein kinase kinase kinase 7 (Homo sapiens) (UniProt O43318); assay: Inhibition of recombinant human TAK1 (1 to 303 residues) at 1 uM using casein as substrate incubated for 40 mins in presence of [gamma-33P]-ATP by scintillation counting method relative to control
[8] = molecular target: Serine/threonine-protein kinase DCLK2 (Homo sapiens) (UniProt Q8N568); assay: Inhibition of recombinant human DCAMKL2 (376 to end residues) at 1 uM using KKLNRTLSFAEPG as substrate incubated for 40 mins in presence of [gamma-33P]-ATP by scintillation counting method relative to control; outline: as §2
Sequence of Serine/threonine-protein kinase DCLK2 (Homo sapiens) (Q8N568 whole entry): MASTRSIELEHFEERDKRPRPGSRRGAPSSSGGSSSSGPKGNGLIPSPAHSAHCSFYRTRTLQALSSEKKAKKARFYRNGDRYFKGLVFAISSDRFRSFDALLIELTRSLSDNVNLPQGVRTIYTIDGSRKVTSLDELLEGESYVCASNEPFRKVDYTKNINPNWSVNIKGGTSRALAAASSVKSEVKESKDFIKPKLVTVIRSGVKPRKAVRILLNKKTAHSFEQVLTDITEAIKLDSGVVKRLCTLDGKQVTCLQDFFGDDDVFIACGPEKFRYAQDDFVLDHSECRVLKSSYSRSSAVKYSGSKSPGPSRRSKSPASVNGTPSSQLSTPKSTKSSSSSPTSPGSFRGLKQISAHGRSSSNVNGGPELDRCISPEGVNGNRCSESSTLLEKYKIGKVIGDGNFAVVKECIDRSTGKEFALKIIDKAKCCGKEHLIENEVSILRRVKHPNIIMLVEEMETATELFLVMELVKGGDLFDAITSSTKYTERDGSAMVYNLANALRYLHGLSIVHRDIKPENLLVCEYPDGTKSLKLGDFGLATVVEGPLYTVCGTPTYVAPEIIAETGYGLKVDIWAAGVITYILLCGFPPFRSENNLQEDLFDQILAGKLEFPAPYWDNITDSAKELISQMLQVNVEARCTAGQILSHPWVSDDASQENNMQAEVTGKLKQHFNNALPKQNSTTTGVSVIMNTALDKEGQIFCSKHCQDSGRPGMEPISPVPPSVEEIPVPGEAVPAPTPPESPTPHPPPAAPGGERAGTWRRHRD

[9] = Toxicity in BALB/c mouse assessed as effect on blood parameter by measuring MCV at 40 mg/kg, po administered once two days for 4 times by hematology analyzer; conditions: in vivo
[10] = molecular target: Serine/threonine-protein kinase 32A (Homo sapiens) (UniProt Q8WU08); assay: Inhibition of recombinant human full length STK32A at 1 uM using casein as substrate incubated for 40 mins in presence of [gamma-33P]-ATP by scintillation counting method relative to control
Sequence of Serine/threonine-protein kinase 32A (Homo sapiens) (Q8WU08 whole entry): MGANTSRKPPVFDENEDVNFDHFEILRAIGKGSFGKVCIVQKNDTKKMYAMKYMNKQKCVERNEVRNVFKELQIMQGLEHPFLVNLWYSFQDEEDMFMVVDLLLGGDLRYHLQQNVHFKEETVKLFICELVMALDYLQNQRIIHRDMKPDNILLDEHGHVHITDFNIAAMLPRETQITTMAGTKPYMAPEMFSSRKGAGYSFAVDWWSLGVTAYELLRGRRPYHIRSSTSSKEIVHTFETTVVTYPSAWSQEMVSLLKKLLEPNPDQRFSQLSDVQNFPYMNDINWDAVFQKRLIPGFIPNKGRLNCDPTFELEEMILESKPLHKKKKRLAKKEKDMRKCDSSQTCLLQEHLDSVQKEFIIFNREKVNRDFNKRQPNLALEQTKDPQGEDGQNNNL
Outline: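 Single-point inhibition at 1 uM measured in a commercial kinase profiling panel (KinaseProfiler); each value is the mean of two independent experiments.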

[11] = molecular target: Serine/threonine-protein kinase Chk2 (Homo sapiens) (UniProt O96017); assay: Inhibition of recombinant human CHK2 (5 to end residues) at 1 uM using KKKVSRSGLYRSP as substrate incubated for 40 mins in presence of [gamma-33P]-ATP by scintillation counting method relative to control; outline: as §1
Sequence of Serine/threonine-protein kinase Chk2 (Homo sapiens) (O96017 whole entry, the tested form may be a part): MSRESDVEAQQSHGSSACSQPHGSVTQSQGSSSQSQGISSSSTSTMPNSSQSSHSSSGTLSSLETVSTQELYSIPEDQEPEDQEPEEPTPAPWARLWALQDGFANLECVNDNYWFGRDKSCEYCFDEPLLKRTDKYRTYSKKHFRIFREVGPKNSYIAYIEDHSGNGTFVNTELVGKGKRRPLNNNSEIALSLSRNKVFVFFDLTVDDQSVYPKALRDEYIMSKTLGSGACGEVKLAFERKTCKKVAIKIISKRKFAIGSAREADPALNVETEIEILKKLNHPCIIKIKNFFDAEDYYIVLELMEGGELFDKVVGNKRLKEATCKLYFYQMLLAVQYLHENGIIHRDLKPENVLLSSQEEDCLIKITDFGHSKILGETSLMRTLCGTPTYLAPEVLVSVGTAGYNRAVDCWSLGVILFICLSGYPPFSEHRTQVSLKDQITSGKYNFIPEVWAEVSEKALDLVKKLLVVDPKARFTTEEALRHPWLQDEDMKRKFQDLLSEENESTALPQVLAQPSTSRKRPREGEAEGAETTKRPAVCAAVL

[12] = molecular target: Mitogen-activated protein kinase kinase kinase 5 (Homo sapiens) (UniProt Q99683); assay: Inhibition of recombinant human ASK1 (649 to 946 residues) at 1 uM using myelin ba as substrate incubated for 40 mins in presence of [gamma-33P]-ATP by scintillation counting method relative to control; outline: as §2
Sequence of Mitogen-activated protein kinase kinase kinase 5 (Homo sapiens) (Q99683 whole entry, the tested form may be a part): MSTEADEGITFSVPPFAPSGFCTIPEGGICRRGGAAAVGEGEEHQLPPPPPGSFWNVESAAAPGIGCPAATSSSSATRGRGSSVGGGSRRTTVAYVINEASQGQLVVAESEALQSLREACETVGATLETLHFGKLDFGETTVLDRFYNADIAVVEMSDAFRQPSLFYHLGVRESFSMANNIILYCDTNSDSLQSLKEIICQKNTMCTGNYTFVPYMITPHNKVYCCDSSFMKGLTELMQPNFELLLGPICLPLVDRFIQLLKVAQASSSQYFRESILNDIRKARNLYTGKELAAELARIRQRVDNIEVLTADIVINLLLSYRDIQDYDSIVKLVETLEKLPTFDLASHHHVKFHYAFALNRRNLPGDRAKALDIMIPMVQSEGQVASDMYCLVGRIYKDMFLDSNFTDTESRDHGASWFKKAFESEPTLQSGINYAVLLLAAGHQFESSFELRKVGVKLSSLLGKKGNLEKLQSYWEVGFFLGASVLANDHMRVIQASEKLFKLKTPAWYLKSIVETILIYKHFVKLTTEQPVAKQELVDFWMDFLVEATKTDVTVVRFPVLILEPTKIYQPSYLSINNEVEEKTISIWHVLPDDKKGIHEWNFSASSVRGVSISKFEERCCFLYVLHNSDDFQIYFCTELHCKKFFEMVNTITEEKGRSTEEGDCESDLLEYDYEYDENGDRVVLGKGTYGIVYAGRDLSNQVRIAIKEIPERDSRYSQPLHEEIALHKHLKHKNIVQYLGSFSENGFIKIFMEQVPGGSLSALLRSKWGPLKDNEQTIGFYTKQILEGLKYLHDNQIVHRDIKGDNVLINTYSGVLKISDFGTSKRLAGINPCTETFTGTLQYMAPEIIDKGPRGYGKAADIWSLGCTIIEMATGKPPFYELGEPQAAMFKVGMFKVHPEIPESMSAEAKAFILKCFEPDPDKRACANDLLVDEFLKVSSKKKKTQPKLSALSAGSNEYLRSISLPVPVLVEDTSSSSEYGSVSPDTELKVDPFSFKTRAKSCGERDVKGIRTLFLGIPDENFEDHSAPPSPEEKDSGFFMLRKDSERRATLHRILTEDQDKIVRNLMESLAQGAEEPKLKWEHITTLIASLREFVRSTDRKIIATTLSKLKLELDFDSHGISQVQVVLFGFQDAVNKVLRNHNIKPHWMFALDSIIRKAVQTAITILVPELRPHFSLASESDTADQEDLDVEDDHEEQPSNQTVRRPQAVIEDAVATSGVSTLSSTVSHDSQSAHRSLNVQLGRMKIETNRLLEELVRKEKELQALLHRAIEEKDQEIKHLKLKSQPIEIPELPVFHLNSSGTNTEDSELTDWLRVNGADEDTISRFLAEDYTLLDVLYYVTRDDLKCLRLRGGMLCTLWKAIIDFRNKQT

[13] = system: Proto-oncogene tyrosine-protein kinase receptor Ret (Homo sapiens), P07949 [V804M]; assay: Inhibition of recombinant human RET V804M mutant (658 to end residues) at 1 uM using KKKVSRSGLYRSPSMPENLNRPR as substrate incubated for 40 mins in presence of [gamma-33P]-ATP by scintillation counting method relative to control
[14] = molecular target: Vascular endothelial growth factor receptor 2 (Homo sapiens, UniProt P35968); assay: Inhibition of recombinant human KDR (790 to end residues) at 1 uM using myelin basic protein as substrate incubated for 40 mins in presence of [gamma-33P]-ATP by scintillation counting method relative to control
[15] = molecular target: Mitogen-activated protein kinase 1 (Homo sapiens) (UniProt P28482); assay: Inhibition of recombinant human full length MAPK2 at 1 uM using myelin basic protein as substrate incubated for 40 mins in presence of [gamma-33P]-ATP by scintillation counting method relative to control; outline: as §2
Sequence of Mitogen-activated protein kinase 1 (Homo sapiens) (P28482 whole entry): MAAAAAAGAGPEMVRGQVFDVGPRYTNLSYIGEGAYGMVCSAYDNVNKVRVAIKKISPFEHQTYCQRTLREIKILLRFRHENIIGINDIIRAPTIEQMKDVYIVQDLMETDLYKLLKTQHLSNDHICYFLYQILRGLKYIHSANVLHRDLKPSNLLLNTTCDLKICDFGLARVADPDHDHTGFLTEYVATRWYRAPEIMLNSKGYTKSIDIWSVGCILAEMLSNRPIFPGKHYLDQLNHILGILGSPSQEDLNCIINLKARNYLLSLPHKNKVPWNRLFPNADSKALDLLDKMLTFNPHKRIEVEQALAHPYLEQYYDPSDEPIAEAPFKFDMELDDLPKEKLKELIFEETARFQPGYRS

SiHa = assay: Antitumor activity against human SiHa cells xenografted in NOD/SCID BALB/c mouse assessed as tumor growth inhibition at 10 to 40 mg/kg, po administered for 21 days; format: functional, organism-based
[16] = system: Epidermal growth factor receptor (Homo sapiens), P00533 [L858R]; assay: Inhibition of recombinant human EGFR L858R mutant (696 to end residues) at 1 uM using poly(Glu, Tyr) 4:1 as substrate incubated for 40 mins in presence of [gamma-33P]-ATP by scintillation counting method relative to control; outline: as §1
Sequence of Epidermal growth factor receptor (Homo sapiens), P00533 [L858R] (P00533 whole entry L858R): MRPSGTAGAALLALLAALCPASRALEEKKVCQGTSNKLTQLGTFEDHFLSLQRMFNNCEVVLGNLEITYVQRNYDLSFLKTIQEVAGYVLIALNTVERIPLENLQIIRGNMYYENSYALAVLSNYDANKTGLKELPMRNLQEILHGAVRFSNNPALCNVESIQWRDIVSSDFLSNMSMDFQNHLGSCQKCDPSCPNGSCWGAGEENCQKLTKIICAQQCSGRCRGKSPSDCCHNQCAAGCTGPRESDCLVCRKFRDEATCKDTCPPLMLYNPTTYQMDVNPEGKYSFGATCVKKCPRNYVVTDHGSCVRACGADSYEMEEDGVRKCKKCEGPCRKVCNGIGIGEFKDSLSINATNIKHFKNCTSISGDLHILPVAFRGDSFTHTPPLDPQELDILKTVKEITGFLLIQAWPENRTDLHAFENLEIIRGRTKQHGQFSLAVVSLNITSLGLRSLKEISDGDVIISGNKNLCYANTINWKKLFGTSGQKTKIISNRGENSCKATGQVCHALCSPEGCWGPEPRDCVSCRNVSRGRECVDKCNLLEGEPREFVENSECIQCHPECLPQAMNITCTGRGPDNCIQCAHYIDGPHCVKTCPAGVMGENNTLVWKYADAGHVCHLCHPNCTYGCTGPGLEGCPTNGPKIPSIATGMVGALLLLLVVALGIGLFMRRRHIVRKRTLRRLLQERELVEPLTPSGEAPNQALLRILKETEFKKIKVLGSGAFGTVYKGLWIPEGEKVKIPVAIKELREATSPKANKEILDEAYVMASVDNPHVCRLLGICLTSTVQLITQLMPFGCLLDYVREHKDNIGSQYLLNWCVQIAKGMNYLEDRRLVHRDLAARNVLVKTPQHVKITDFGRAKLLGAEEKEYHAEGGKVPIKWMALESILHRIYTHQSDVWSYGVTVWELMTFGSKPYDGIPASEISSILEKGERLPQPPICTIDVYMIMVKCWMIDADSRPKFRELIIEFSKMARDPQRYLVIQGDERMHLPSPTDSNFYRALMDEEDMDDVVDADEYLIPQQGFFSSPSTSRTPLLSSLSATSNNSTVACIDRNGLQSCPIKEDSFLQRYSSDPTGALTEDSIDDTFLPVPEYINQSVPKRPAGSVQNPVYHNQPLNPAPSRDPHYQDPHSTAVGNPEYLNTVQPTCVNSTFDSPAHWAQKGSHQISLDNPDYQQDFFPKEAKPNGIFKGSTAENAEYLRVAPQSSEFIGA

[17] = molecular target: Serine-protein kinase ATM (Homo sapiens) (UniProt Q13315); assay: Inhibition of recombinant human full length ATM at 1 uM using GST-cMyc-p53 as substrate incubated for 40 mins in presence of [gamma-33P]-ATP by scintillation counting method relative to control
[18] = molecular target: Fibroblast growth factor receptor 1 (Homo sapiens) (UniProt P11362); assay: Inhibition of recombinant human FGFR1 (456 to 765 residues) at 1 uM using KKKSPGEYVNIEFG as substrate incubated for 40 mins in presence of [gamma-33P]-ATP by scintillation counting method relative to control; outline: as §2
[19] = molecular target: Ephrin type-A receptor 5 (Homo sapiens) (UniProt P54756); assay: Inhibition of recombinant human EPhA5 (655 to 956 residues) at 1 uM using poly(Glu, Tyr) 4:1 as substrate incubated for 40 mins in presence of [gamma-33P]-ATP by scintillation counting method relative to control
[20] = molecular target: [Pyruvate dehydrogenase (acetyl-transferring)] kinase isozyme 4, mitochondrial (Homo sapiens) (UniProt Q16654); assay: Inhibition of recombinant human full length PDHK4 at 1 uM using KKKYHGHSMSDPGVSYRT as substrate incubated for 40 mins in presence of [gamma-33P]-ATP by scintillation counting method relative to control; outline: as §2
Sequence of [Pyruvate dehydrogenase (acetyl-transferring)] kinase isozyme 4, mitochondrial (Homo sapiens) (Q16654 whole entry, looked up): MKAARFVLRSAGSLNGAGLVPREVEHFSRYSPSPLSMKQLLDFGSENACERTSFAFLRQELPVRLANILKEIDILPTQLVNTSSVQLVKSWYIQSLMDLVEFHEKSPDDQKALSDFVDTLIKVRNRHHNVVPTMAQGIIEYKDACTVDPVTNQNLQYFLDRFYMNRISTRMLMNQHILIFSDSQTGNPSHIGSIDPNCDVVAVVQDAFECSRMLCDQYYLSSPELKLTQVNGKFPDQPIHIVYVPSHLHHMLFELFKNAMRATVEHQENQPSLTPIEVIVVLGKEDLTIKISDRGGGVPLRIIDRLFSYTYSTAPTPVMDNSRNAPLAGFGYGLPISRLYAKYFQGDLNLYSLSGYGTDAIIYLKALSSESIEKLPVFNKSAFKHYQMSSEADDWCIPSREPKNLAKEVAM

Q: Which results are given for `Cc1ccc(NC(=O)C2(C(=O)Nc3ccc(Nc4ncc(F)c(-c5cc(F)c6nc(C)n(C(C)C)c6c5)n4)cc3)CC2)cc1`?
A: inhibition [1]: 64%; inhibition [2]: 48%; Cmax [3]: 7000 ng/mL; inhibition [4]: 55%; inhibition [5]: 10%; inhibition [6]: 0%; inhibition [7]: 7%; inhibition [8]: 0%; Activity [9]: Non-Toxic; inhibition [10]: 0%; inhibition [11]: 22%; inhibition [12]: 0%; inhibition [13]: 27%; inhibition [14]: 95%; inhibition [15]: 0%; TGI (SiHa): Active; inhibition [16]: 35%; inhibition [17]: 2%; inhibition [18]: 0%; inhibition [19]: 33%; inhibition [20]: 0%

— ChEMBL document CHEMBL4406821, “Novel dual inhibitors targeting CDK4 and VEGFR2 synergistically suppressed cancer progression and angiogenesis” (Eur J Med Chem, 2019)
